{"source": "ChEMBL document CHEMBL1275580", "about": "“Antifungal susceptibilities among different serotypes of Cryptococcus gattii and Cryptococcus neoformans” (2009)", "key": {"Cryptococcus neoformans [1]": {"tested_on": "Cryptococcus neoformans", "experiment": "Antifungal activity against Cryptococcus neoformans serotype D after 72 hrs by broth microdilution method", "assay_type": "functional", "summary_of_the_method": "(§1)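 Isolates subcultured at least twice on Sabouraud dextrose agar; serotype assigned by multiplex PCR, species confirmed on canavanine-glycine-bromothymol blue medium. CLSI M27-A2 broth microdilution in RPMI 1640 buffered to pH 7.0 with MOPS, inoculum 0.5 × 10^3 to 2.5 × 10^3 cells/ml, 35°C. Final drug ranges were 0.015–8 or 0.25–64 μg/ml depending on agent. MIC read at 72 h as 50% turbidity reduction versus growth control, or as 100% inhibition for the polyene. C. krusei ATCC 6258 and C. parapsilosis ATCC 22019 served as QC strains.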"}, "Cryptococcus neoformans [2]": {"tested_on": "Cryptococcus neoformans", "experiment": "Antifungal activity against Cryptococcus neoformans after 72 hrs by broth microdilution method", "assay_type": "functional", "summary_of_the_method": "as §1"}, "[3]": {"tested_on": "Cryptococcus gattii species complex", "experiment": "Antifungal activity against Cryptococcus gattii serotype B after 72 hrs by broth microdilution method", "assay_type": "functional, Cryptococcus bacillisporus", "summary_of_the_method": "(§2)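 Isolates subcultured at least twice on Sabouraud dextrose agar; serotype by multiplex PCR, species confirmed on canavanine-glycine-bromothymol blue medium. CLSI M27-A2 broth microdilution in RPMI 1640 with MOPS, pH 7.0. Inoculum 0.5–2.5 × 10^3 cells/ml, 35°C. Final drug range 0.015–8 or 0.25–64 μg/ml. MIC at 72 h read as 50% turbidity reduction versus growth control, or 100% inhibition for the polyene.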"}, "[4]": {"tested_on": "Cryptococcus gattii species complex", "experiment": "Antifungal activity against Cryptococcus gattii after 72 hrs by broth microdilution method", "assay_type": "functional, Cryptococcus bacillisporus", "summary_of_the_method": "as §2"}, "Cryptococcus neoformans [5]": {"tested_on": "Cryptococcus neoformans", "experiment": "Antifungal activity against Cryptococcus neoformans serotype A after 72 hrs by broth microdilution method", "assay_type": "functional", "summary_of_the_method": "as §1"}, "Cryptococcus neoformans [6]": {"tested_on": "Cryptococcus neoformans", "experiment": "Antifungal activity against Cryptococcus neoformans serotype AD after 72 hrs by broth microdilution method", "assay_type": "functional", "summary_of_the_method": "as §1"}, "[7]": {"tested_on": "Cryptococcus gattii species complex", "experiment": "Antifungal activity against Cryptococcus gattii serotype C after 72 hrs by broth microdilution method", "assay_type": "functional, Cryptococcus bacillisporus", "summary_of_the_method": "as §2"}}}
{"smiles": "C[C@@H](c1ncncc1F)[C@](O)(Cn1cncn1)c1ccc(F)cc1F", "note": "[VORICONAZOLE]", "values": [{"measurement": "MIC50", "setting": "Cryptococcus neoformans [1]", "result": 0.03, "unit": "µg/mL"}, {"measurement": "MIC90", "setting": "Cryptococcus neoformans [1]", "result": 0.25, "unit": "µg/mL"}, {"measurement": "MIC50", "setting": "Cryptococcus neoformans [2]", "result": 0.06, "unit": "µg/mL"}, {"measurement": "MIC90", "setting": "Cryptococcus neoformans [2]", "result": 0.25, "unit": "µg/mL"}, {"measurement": "MIC50", "setting": "[3]", "result": 0.125, "unit": "µg/mL"}, {"measurement": "MIC90", "setting": "[3]", "result": 0.25, "unit": "µg/mL"}, {"measurement": "MIC50", "setting": "[4]", "result": 0.125, "unit": "µg/mL"}, {"measurement": "MIC90", "setting": "[4]", "result": 0.25, "unit": "µg/mL"}, {"measurement": "MIC50", "setting": "Cryptococcus neoformans [5]", "result": 0.06, "unit": "µg/mL"}, {"measurement": "MIC90", "setting": "Cryptococcus neoformans [5]", "result": 0.25, "unit": "µg/mL"}, {"measurement": "MIC50", "setting": "Cryptococcus neoformans [6]", "result": 0.06, "unit": "µg/mL"}, {"measurement": "MIC90", "setting": "Cryptococcus neoformans [6]", "result": 0.125, "unit": "µg/mL"}, {"measurement": "MIC50", "setting": "[7]", "result": 0.125, "unit": "µg/mL"}, {"measurement": "MIC90", "setting": "[7]", "result": 0.25, "unit": "µg/mL"}]}
{"smiles": "C[C@@H]1[C@H](O)[C@@H](C)/C=C/C=C/C=C/C=C/C=C/C=C/C=C/[C@H](O[C@@H]2O[C@H](C)[C@@H](O)[C@H](N)[C@@H]2O)C[C@@H]2O[C@](O)(C[C@@H](O)C[C@@H](O)[C@H](O)CC[C@@H](O)C[C@@H](O)CC(=O)O[C@H]1C)C[C@H](O)[C@H]2C(=O)O", "note": "[AMPHOTERICIN B]", "values": [{"measurement": "MIC50", "setting": "Cryptococcus neoformans [2]", "result": 0.25, "unit": "µg/mL"}, {"measurement": "MIC90", "setting": "Cryptococcus neoformans [2]", "result": 0.5, "unit": "µg/mL"}, {"measurement": "MIC50", "setting": "[3]", "result": 0.25, "unit": "µg/mL"}, {"measurement": "MIC90", "setting": "[3]", "result": 0.25, "unit": "µg/mL"}, {"measurement": "MIC50", "setting": "[4]", "result": 0.25, "unit": "µg/mL"}, {"measurement": "MIC90", "setting": "[4]", "result": 0.25, "unit": "µg/mL"}, {"measurement": "MIC50", "setting": "Cryptococcus neoformans [5]", "result": 0.25, "unit": "µg/mL"}, {"measurement": "MIC90", "setting": "Cryptococcus neoformans [5]", "result": 0.5, "unit": "µg/mL"}, {"measurement": "MIC50", "setting": "Cryptococcus neoformans [6]", "result": 0.25, "unit": "µg/mL"}, {"measurement": "MIC90", "setting": "Cryptococcus neoformans [6]", "result": 0.25, "unit": "µg/mL"}, {"measurement": "MIC50", "setting": "[7]", "result": 0.25, "unit": "µg/mL"}, {"measurement": "MIC90", "setting": "[7]", "result": 0.5, "unit": "µg/mL"}]}
{"smiles": "OC(Cn1cncn1)(Cn1cncn1)c1ccc(F)cc1F", "note": "[FLUCONAZOLE]", "values": [{"measurement": "MIC50", "setting": "Cryptococcus neoformans [2]", "result": 2, "unit": "µg/mL"}, {"measurement": "MIC90", "setting": "Cryptococcus neoformans [2]", "result": 4, "unit": "µg/mL"}, {"measurement": "MIC50", "setting": "[3]", "result": 2, "unit": "µg/mL"}, {"measurement": "MIC90", "setting": "[3]", "result": 8, "unit": "µg/mL"}, {"measurement": "MIC50", "setting": "[4]", "result": 2, "unit": "µg/mL"}, {"measurement": "MIC90", "setting": "[4]", "result": 8, "unit": "µg/mL"}, {"measurement": "MIC50", "setting": "Cryptococcus neoformans [5]", "result": 2, "unit": "µg/mL"}, {"measurement": "MIC90", "setting": "Cryptococcus neoformans [5]", "result": 4, "unit": "µg/mL"}, {"measurement": "MIC50", "setting": "Cryptococcus neoformans [6]", "result": 2, "unit": "µg/mL"}, {"measurement": "MIC90", "setting": "Cryptococcus neoformans [6]", "result": 4, "unit": "µg/mL"}, {"measurement": "MIC50", "setting": "[7]", "result": 2, "unit": "µg/mL"}, {"measurement": "MIC90", "setting": "[7]", "result": 4, "unit": "µg/mL"}]}
{"smiles": "C[C@@H](c1nc(-c2ccc(C#N)cc2)cs1)[C@](O)(Cn1cncn1)c1cc(F)ccc1F", "note": "[ISAVUCONAZOLE]", "values": [{"measurement": "MIC", "setting": "Cryptococcus neoformans [1]", "result": "< 0.015", "unit": "µg/mL"}, {"measurement": "MIC50", "setting": "Cryptococcus neoformans [1]", "result": "< 0.015", "unit": "µg/mL"}, {"measurement": "MIC90", "setting": "Cryptococcus neoformans [1]", "result": 0.03, "unit": "µg/mL"}, {"measurement": "MIC", "setting": "Cryptococcus neoformans [2]", "result": "< 0.015", "unit": "µg/mL"}, {"measurement": "MIC50", "setting": "Cryptococcus neoformans [2]", "result": "< 0.015", "unit": "µg/mL"}, {"measurement": "MIC90", "setting": "Cryptococcus neoformans [2]", "result": 0.06, "unit": "µg/mL"}, {"measurement": "MIC50", "setting": "[3]", "result": 0.03, "unit": "µg/mL"}, {"measurement": "MIC90", "setting": "[3]", "result": 0.06, "unit": "µg/mL"}, {"measurement": "MIC50", "setting": "[4]", "result": 0.03, "unit": "µg/mL"}, {"measurement": "MIC90", "setting": "[4]", "result": 0.06, "unit": "µg/mL"}, {"measurement": "MIC50", "setting": "Cryptococcus neoformans [5]", "result": 0.03, "unit": "µg/mL"}, {"measurement": "MIC90", "setting": "Cryptococcus neoformans [5]", "result": 0.125, "unit": "µg/mL"}, {"measurement": "MIC", "setting": "Cryptococcus neoformans [6]", "result": "< 0.015", "unit": "µg/mL"}, {"measurement": "MIC50", "setting": "Cryptococcus neoformans [6]", "result": "< 0.015", "unit": "µg/mL"}, {"measurement": "MIC90", "setting": "Cryptococcus neoformans [6]", "result": 0.03, "unit": "µg/mL"}, {"measurement": "MIC", "setting": "[7]", "result": "< 0.015", "unit": "µg/mL"}, {"measurement": "MIC50", "setting": "[7]", "result": "< 0.015", "unit": "µg/mL"}, {"measurement": "MIC90", "setting": "[7]", "result": 0.03, "unit": "µg/mL"}]}
{"smiles": "Nc1nc(=O)[nH]cc1F", "note": "[FLUCYTOSINE]", "values": [{"measurement": "MIC50", "setting": "Cryptococcus neoformans [1]", "result": 4, "unit": "µg/mL"}, {"measurement": "MIC90", "setting": "Cryptococcus neoformans [1]", "result": 8, "unit": "µg/mL"}, {"measurement": "MIC50", "setting": "Cryptococcus neoformans [2]", "result": 4, "unit": "µg/mL"}, {"measurement": "MIC90", "setting": "Cryptococcus neoformans [2]", "result": 8, "unit": "µg/mL"}, {"measurement": "MIC50", "setting": "[3]", "result": 2, "unit": "µg/mL"}, {"measurement": "MIC90", "setting": "[3]", "result": 4, "unit": "µg/mL"}, {"measurement": "MIC50", "setting": "[4]", "result": 2, "unit": "µg/mL"}, {"measurement": "MIC90", "setting": "[4]", "result": 8, "unit": "µg/mL"}, {"measurement": "MIC50", "setting": "Cryptococcus neoformans [5]", "result": 4, "unit": "µg/mL"}, {"measurement": "MIC90", "setting": "Cryptococcus neoformans [5]", "result": 4, "unit": "µg/mL"}, {"measurement": "MIC50", "setting": "Cryptococcus neoformans [6]", "result": 4, "unit": "µg/mL"}, {"measurement": "MIC90", "setting": "Cryptococcus neoformans [6]", "result": 8, "unit": "µg/mL"}, {"measurement": "MIC50", "setting": "[7]", "result": 2, "unit": "µg/mL"}, {"measurement": "MIC90", "setting": "[7]", "result": 8, "unit": "µg/mL"}]}
{"smiles": "CC[C@@H]([C@H](C)O)n1ncn(-c2ccc(N3CCN(c4ccc(OC[C@@H]5CO[C@@](Cn6cncn6)(c6ccc(F)cc6F)C5)cc4)CC3)cc2)c1=O", "note": "[POSACONAZOLE]", "values": [{"measurement": "MIC", "setting": "Cryptococcus neoformans [1]", "result": "< 0.015", "unit": "µg/mL"}, {"measurement": "MIC50", "setting": "Cryptococcus neoformans [1]", "result": "< 0.015", "unit": "µg/mL"}, {"measurement": "MIC90", "setting": "Cryptococcus neoformans [1]", "result": 0.06, "unit": "µg/mL"}, {"measurement": "MIC50", "setting": "Cryptococcus neoformans [2]", "result": 0.03, "unit": "µg/mL"}, {"measurement": "MIC90", "setting": "Cryptococcus neoformans [2]", "result": 0.06, "unit": "µg/mL"}, {"measurement": "MIC50", "setting": "[3]", "result": 0.03, "unit": "µg/mL"}, {"measurement": "MIC90", "setting": "[3]", "result": 0.125, "unit": "µg/mL"}, {"measurement": "MIC50", "setting": "[4]", "result": 0.03, "unit": "µg/mL"}, {"measurement": "MIC90", "setting": "[4]", "result": 0.125, "unit": "µg/mL"}, {"measurement": "MIC50", "setting": "Cryptococcus neoformans [5]", "result": 0.06, "unit": "µg/mL"}, {"measurement": "MIC90", "setting": "Cryptococcus neoformans [5]", "result": 0.25, "unit": "µg/mL"}, {"measurement": "MIC50", "setting": "Cryptococcus neoformans [6]", "result": 0.03, "unit": "µg/mL"}, {"measurement": "MIC90", "setting": "Cryptococcus neoformans [6]", "result": 0.06, "unit": "µg/mL"}, {"measurement": "MIC50", "setting": "[7]", "result": 0.03, "unit": "µg/mL"}, {"measurement": "MIC90", "setting": "[7]", "result": 0.06, "unit": "µg/mL"}]}
